Experimental data taken from ChEMBL document CHEMBL1142895, “Discovery of a new insecticide lead by optimizing a target-diverse scaffold: tetrazolinone derivatives” (2007).
The source made the active and inactive calls. The calls are words filed in the database; no cut-off is given here.

Tests used:
Echinochloa crus-galli [1] = test: Herbicidal activity against Echinochloa crus-galli at 450 g ai/ha in greenhouse in vivo test; assay type: functional, organism-based
Sorghum bicolor [2] = test: Inhibition of root growth of Sorghum bicolor at 100 mg/L; assay type: functional
Method in brief: (§1)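 Seeds of each species were grown in Petri dishes with 10 seeds per dish, at 28 °C, 70–80% RH, 16:8 h light:dark photoperiod and 3000 lx light for 5 days. Root and stem lengths were measured for the 10 seeds and averaged. Each test and its controls were run in three replicates, and the data were given probit analysis.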

Echinochloa crus-galli [3] = test: Inhibition of root growth of Echinochloa crus-galli at 100 mg/L; assay type: functional; method in brief: as §1
Cucumis sativus [4] = test: Herbicidal activity against Cucumis sativus at 450 g ai/ha in greenhouse in vivo test; assay type: functional, organism-based
Cucumis sativus [5] = test: Inhibition of stem growth of Cucumis sativus at 100 mg/L; assay type: functional; method in brief: as §1
Radish [6] = test: Inhibition of stem growth of Raphanus sativus at 100 mg/L; assay type: functional; method in brief: as §1
Triticum aestivum [7] = test: Inhibition of stem growth of Triticum aestivum at 100 mg/L; assay type: functional; method in brief: as §1
Sorghum bicolor [8] = test: Inhibition of stem growth of Sorghum bicolor at 100 mg/L; assay type: functional; method in brief: as §1
Triticum aestivum [9] = test: Inhibition of root growth of Triticum aestivum at 100 mg/L; assay type: functional; method in brief: as §1
Echinochloa crus-galli [10] = test: Inhibition of stem growth of Echinochloa crus-galli at 100 mg/L; assay type: functional; method in brief: as §1
Aphis = test: Insecticidal activity against Aphis medicagini at 250 mg/L; assay type: functional
Method in brief: (§2)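 Groups of 10 of each species were placed in glass Petri dishes and sprayed with test solution using a Potter sprayer. After air-drying, they were held under normal rearing conditions. Mortality at 72 h was taken from the number and size of live larvae relative to untreated controls.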

Triticum aestivum [11] = test: Herbicidal activity against Triticum aestivum at 450 g ai/ha in greenhouse in vivo test; assay type: functional, organism-based
Radish [12] = test: Herbicidal activity against Raphanus sativus at 450 g ai/ha in greenhouse in vivo test; assay type: functional, organism-based
Cucumis sativus [13] = test: Inhibition of root growth of Cucumis sativus at 100 mg/L; assay type: functional; method in brief: as §1
Radish [14] = test: Inhibition of root growth of Raphanus sativus at 100 mg/L; assay type: functional; method in brief: as §1
Sorghum bicolor [15] = test: Herbicidal activity against Sorghum bicolor at 450 g ai/ha in greenhouse in vivo test; assay type: functional, organism-based
[16] = tested on: Brassica rapa subsp. oleifera; test: Inhibition of stem growth of Brassica campestris at 100 mg/L; assay type: functional; method in brief: as §1
[17] = tested on: Brassica rapa subsp. oleifera; test: Herbicidal activity against Brassica campestris at 450 g ai/ha in greenhouse in vivo test; assay type: functional, organism-based
Tetranychus cinnabarinus = test: Insecticidal activity against Tetranychus cinnabarinus at 250 mg/L; assay type: functional; method in brief: as §2
[18] = tested on: Brassica rapa subsp. oleifera; test: Inhibition of root growth of Brassica campestris at 100 mg/L; assay type: functional; method in brief: as §1

Compound	Activity (Echinochloa crus-galli [1])	inhibition at 100 µg/mL (Sorghum bicolor [2])	inhibition at 100 µg/mL (Echinochloa crus-galli [3])	Activity (Cucumis sativus [4])	inhibition at 100 µg/mL (Cucumis sativus [5])	inhibition at 100 µg/mL (Radish [6])	inhibition at 100 µg/mL (Triticum aestivum [7])	inhibition at 100 µg/mL (Sorghum bicolor [8])	inhibition at 100 µg/mL (Triticum aestivum [9])	inhibition at 100 µg/mL (Echinochloa crus-galli [10])	Activity (Aphis)	Activity (Triticum aestivum [11])	Activity (Radish [12])	inhibition at 100 µg/mL (Cucumis sativus [13])	inhibition at 100 µg/mL (Radish [14])	Activity (Sorghum bicolor [15])	inhibition at 100 µg/mL [16]	Activity [17]	Activity (Tetranychus cinnabarinus)	inhibition at 100 µg/mL [18]
CCCSc1nnc(Cn2nnn(-c3ccc(Cl)cc3)c2=O)s1	inactive	80%	80%	inactive	70%	70%	70%	0%	70%	80%	0%	inactive	inactive	50%	70%	inactive	60%	inactive	0%	70%
O=c1n(Cc2nnc(SCc3ccccc3)s2)nnn1-c1ccc(Cl)cc1	inactive	60%	60%	inactive	60%	40%	60%	70%	60%	70%	5.7%	inactive	inactive	60%	60%	inactive	50%	inactive	2.9%	60%
COc1cc(-n2nnn(C)c2=O)c(Cl)cc1Cl	inactive	70%	30%	inactive	60%	0%	50%	30%	70%	30%	0%	inactive	inactive	60%	0%	inactive	0%	inactive	100%	0%
Cc1ccccc1Cn1nnn(-c2ccc(Cl)cc2)c1=O	inactive	0%	0%	inactive	0%	0%	30%	0%	0%	0%	21.7%	inactive	inactive	0%	0%	inactive	0%	inactive	2.9%	0%
CCOC(=O)Cn1nnn(-c2ccc(Cl)cc2)c1=O	inactive	20%	0%	inactive	0%	40%	30%	20%	30%	0%	8.3%	inactive	inactive	0%	80%	inactive	70%	inactive	0%	85%
CSc1nnc(Cn2nnn(-c3ccc(Cl)cc3)c2=O)s1	inactive	60%	30%	inactive	60%	50%	50%	40%	60%	0%	5.7%	inactive	inactive	40%	50%	inactive	70%	inactive	0%	0%
C=CCSc1nnc(Cn2nnn(-c3ccc(Cl)cc3)c2=O)s1	inactive	60%	60%	inactive	0%	40%	40%	0%	50%	70%	0%	inactive	inactive	0%	40%	inactive	40%	inactive	72.9%	60%
CO/C=C\C(C(=O)OC)c1ccccc1CSc1nnc(Cn2nnn(-c3ccc(Cl)cc3)c2=O)s1 (stereo not given)	inactive	60%	30%	inactive	30%	30%	40%	0%	0%	0%	2.9%	inactive	inactive	30%	60%	inactive	30%	inactive	0%	30%
C=CCSc1nnc(Cn2nnn(-c3ccc(Cl)cc3)c2=O)o1	inactive	0%	0%	inactive	50%	60%	0%	0%	0%	0%	5%	inactive	inactive	60%	60%	inactive	70%	inactive	96.8%	80%
CCCCSc1nnc(Cn2nnn(-c3ccc(Cl)cc3)c2=O)s1	inactive	50%	70%	inactive	0%	0%	40%	40%	40%	30%	0%	inactive	inactive	0%	30%	inactive	40%	inactive	5.7%	50%
Cc1ccccc1CSc1nnc(Cn2nnn(-c3ccc(Cl)cc3)c2=O)s1	inactive	0%	60%	inactive	0%	40%	60%	30%	60%	70%	0%	inactive	inactive	0%	40%	inactive	30%	inactive	0%	50%
CCOC(=O)C(C)Sc1nnc(Cn2nnn(-c3ccc(Cl)cc3)c2=O)o1 (stereo not given)	inactive	0%	0%	inactive	0%	0%	0%	0%	0%	0%	8.3%	inactive	inactive	0%	0%	inactive	60%	inactive	0%	80%
